# The list is not random: actives were taken first. Their share in the collection is about 2.9%.
# Kir21 inh: inhibitors of mouse Kir2.1 inward-rectifier potassium channel. P35561. HEK293-Kir2.1, FluxOR thallium flux fluorescence; stronger effect = lower value. B-score at 10 µM. hit rate 0.85% among 310,000. AID 1672;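 active = fluorescence ratio B-score at or below minus 3 SD of library scores, with starting-brightness B-score within 2 SD, cut at about -4.2 in these data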;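 also: channel flux triggered by added potassium and thallium sulfate stimulus; B-score of peak minus minimum fluorescence over baseline after thallium stimulus; more negative B-score means stronger Kir2.1 block with less thallium influx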
# TRPC6 inhibitor: blocks the mouse TRPC6 cation channel | HEK293-TRPC6, membrane potential dye, ACh-evoked depolarization; stronger effect = lower value | B-score at 10 µM | hit rate 1.1% among 310,000 | AID 2553;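 active = B-score under library mean minus 3 SD, initial fluorescence not abnormally high, positive integrated signal ratio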;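 also: B-score derived from integrated fluorescence ratio over the kinetic read; more negative B-score means stronger inhibition of depolarization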
# TRPC4 PAM: allosteric potentiators of mouse TRPC4 channel | Q9QUQ5 | HEK293 TRPC4beta/mu-opioid, DAMGO EC20, Fluo-4 Ca2+ flux; stronger effect = higher value | B-score at 10 µM | hit rate 0.42% among 310,000 | AID 2227;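 active = B-score of calcium response area above 5 SD of library B-scores, with initial fluorescence ratio within 5 SD of library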;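 also: B-score of integrated fluorescence ratio over time as area under calcium response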
# TRPC4 act: activators of mouse TRPC4 channel; hit rate 0.49% among 310,000; HEK293 TRPC4beta/mu-opioid, Fluo4 calcium fluorescence; stronger effect = higher value; AID 2237; B-score at 10 µM;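 active = B-score above 5 SD of library B-scores, and initial fluorescence ratio not above library mean plus 5 SD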;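 also: positive B-score marks a calcium rise read as TRPC4 activation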
#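 Material: HEK293 stable line with TRPC4beta plus mu-opioid receptor; technique: Fluo4 calcium-sensitive dye fluorescence, kinetic, 1 Hz baseline; timing: Fluo4 dye loading 45 min at room temperature, 110 s recording; controls: assay buffer as low control, maximal DAMGO as high control; read-out: integrated baseline-normalised fluorescence ratio, converted to per-well B score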
# TRPC6 act: mouse TRPC6 channel activation; HEK293-TRPC6 membrane potential dye fluorescence; stronger effect = higher value; B-score at 10 µM; hit rate 0.13% among 310,000; AID 2550; Q61143;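 active = B-score of the integrated fluorescence ratio above library mean plus 3 SD, and starting fluorescence ratio within library mean plus 5 SD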;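 also: higher score means more depolarization so channel activation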
# TRPC4 inh: blocks the mouse TRPC4 cation channel | HEK293 TRPC4beta/mu-opioid, DAMGO-evoked Fluo4 calcium flux; stronger effect = lower value | B-score at 10 µM | hit rate 0.39% among 300,000 | AID 2247;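 active = B-score over 3 SD under the library average, no early fluorescence shift, positive overall ratio signal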
#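 Assay system: TRPC4beta/mu-opioid receptor HEK293 cell line; compound dosing: single concentration per test compound; detection: Fluo4 Ca2+ flux fluorescence; evaluation: per-well B score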
# * hit, by the source's call; i = inactive.
SMILES,Kir21 inh,TRPC6 inhibitor,TRPC4 PAM,TRPC4 act,TRPC6 act,TRPC4 inh
COP(=O)(OC)c1nc(-c2cccc3ccccc23)oc1N1CCCCC1,-0.31,i,i,i,i,i
OCCNCc1cc(Br)ccc1OCc1ccccc1,0.02,i,i,i,i,i
CC(C)(C)C(=O)NC(=S)NNC(=O)c1ccncc1,0.91,i,i,i,i,i
CCCCC(=O)N1CCN(c2nc3ccc(F)cc3s2)CC1,-3,i,i,78*,i,i
CCOCCOC(=O)c1ccc(NC(=O)C2COc3ccccc3O2)cc1 (configuration not stated),-0.22,i,i,i,i,i
CCOC(=O)c1c(CN(CC)CC)n(C)c2cc(Br)c(O)cc12,-0.51,i,i,i,i,i
COc1cc(NC(C)CCCN)c2ncccc2c1Oc1ccccc1 (configuration not stated),-2.4,i,i,83*,i,i
Cc1cccc(NCc2nc(SCC(=O)Nc3ccccc3Br)n[nH]2)c1,-5*,i,i,i,i,i
CCCC1=C(C(=O)OCC)C(c2c(C)nn(-c3ccccc3)c2Cl)C(C#N)=C(N)O1 (configuration not stated),1,i,i,i,i,i
Cc1ccc(NC(=O)N2CCC(C(=O)NCc3ccccc3)CC2)cc1,-0.4,i,i,i,i,i
COc1cc(/C=N\Nc2nc3ccccc3[nH]2)cc(OC)c1OC,-0.28,i,i,i,i,i
CC(C)(C)c1cc(CCC(=O)NCCc2ccccn2)cc(C(C)(C)C)c1O,-1.9,i,i,i,i,i
CCCn1c(SCC(=O)c2cc(C)n(-c3ccc4c(c3)OCO4)c2C)n[nH]c1=O,-6.7*,i,i,i,i,i
c1ccc(CCNCCCOc2cccc3ccccc23)cc1,-16*,i,i,66*,i,i
CN(C)CCCN(C(=O)c1ccc(S(=O)(=O)N(C)Cc2ccccc2)cc1)c1nc2cc3c(cc2s1)OCO3,0.65,i,i,48*,i,i
COc1ccc(CCNC(=O)C2(c3ccccc3)CC2)cc1,-4.6*,i,i,i,i,i
Cc1cc(Cl)cc(C)c1OCCCCCn1ccnc1,-1.6,i,i,86*,i,i
COc1cc(CNC2CCCCCCC2)cc(Cl)c1OCC(N)=O,-0.99,i,i,i,i,i
CSCc1ccc(C(=O)N2CCCC(Nc3ccc4c(c3)OCCO4)C2)o1 (configuration not stated),0.76,i,i,i,i,i
O=C(NC1CCN(Cc2ccccc2)CC1)c1cccc(OC(F)F)c1,-0.63,i,i,i,i,i
Cc1cccnc1NC(=O)c1ccc(S(=O)(=O)N2CCC(C)CC2)cc1,0.05,i,i,i,i,i
Cc1nn(CCc2nn[nH]n2)c2nc(-c3ccc(Br)cc3)cc(C(F)(F)F)c12,1.1,i,i,i,i,i
CCc1cc2c(CN3CCN(C)CC3)cc(=O)oc2cc1O,-1.6,i,i,51*,i,i
CCn1nc([N+](=O)[O-])c(C(C#N)c2nc3cc(C(F)(F)F)ccc3s2)c(Cl)c1=O (configuration not stated),-5.5*,-11*,i,i,i,i
CCNc1nc(NC(C)(C)C)nc(N2CCCC2)n1,0.29,i,i,i,i,-8*
SMILES,Kir21 inh,TRPC6 inhibitor,TRPC4 PAM,TRPC4 act,TRPC6 act,TRPC4 inh
CC1=C(C)/C(=N\OS(=O)(=O)c2ccccc2)C=CC1=O,-11*,i,i,i,i,i
CN1CCN(CCCN2c3ccccc3Sc3ccc(C(F)(F)F)cc32)CC1,-4.4*,i,i,i,i,i
Cc1ccc(S(=O)(=O)N(Cc2ccccc2)Cc2ccco2)cc1,-5*,i,14*,i,i,i
COc1cccc(NC(=O)CN(C)C(=O)c2cn(-c3ccccc3)nc2-c2cccs2)c1,-0.16,i,i,i,i,i
Cc1cccc(OCCCCNCc2ccccc2)c1,-1.9,i,i,i,i,i
Cc1ccc(S(=O)(=O)NNc2ccccc2)cc1,-1.3,i,i,i,i,i
C=CCOc1c(Br)cc(/C=N/O)cc1OCC,-6*,i,i,i,i,i
Cc1cc(OCC(=O)NNC(=S)NC(=O)c2cccs2)ccc1Cl,-2,i,19*,i,i,i
CC1CC(C)CN(CCCNC(=O)c2nn(C)c3c2CS(=O)(=O)c2ccccc2-3)C1 (configuration not stated),-1.3,i,i,98*,i,i
C=CCNCC(=O)N1N=C(c2ccc3ccccc3c2)CC1c1ccc(OC)cc1 (configuration not stated),-4.3*,i,i,i,i,i
CC(C)(C)OC(=O)CN1C(=O)NC(Cc2c[nH]c3ccccc23)C1=O (configuration not stated),0.01,i,i,i,i,i
CCOc1ccc(N2CC(NC(=O)c3cccc4ccccc34)CC2=O)cc1 (configuration not stated),0.07,i,i,i,i,i
Cc1cccc(NC(=S)Nc2c(C)n(C)n(-c3ccccc3)c2=O)c1C,0.68,i,i,i,i,i
S=c1[nH]nc(-c2ccc(Cl)cc2Cl)n1-c1ccccc1,1.2,i,i,i,i,i
O=C(Nc1ccncc1)c1cncc(Br)c1,-0.95,i,i,i,i,i
CC(=O)C1=C(c2ccccc2)NC(=S)NC1c1cc(Cl)c(OC(C)C)c(Cl)c1 (configuration not stated),0.36,i,12*,i,i,i
Cc1cccc(Nc2nc(N)c([N+](=O)[O-])c(NCc3ccco3)n2)c1,0.02,i,10*,i,i,i
CCCCCCCCC[n+]1cccc2c3ccccc3ccc21,-10*,-5.7*,i,i,i,i
CCCCOc1ccc(C(=O)NNC(=S)NC(=O)CC)cc1,1.9,i,i,73*,i,i
COc1ccc(N2CCN(C(=O)c3ccc(N(C)S(=O)(=O)c4ccc(C)cc4)cc3)CC2)cc1,0.2,i,38*,44*,i,i
O=[N+]([O-])c1ccccc1S(=O)(=O)N1CCN(C2CCN(Cc3ccccc3)CC2)CC1,0.07,i,i,i,i,i
